The subject of experiment [1] is LPS E. coli K-235. Nature of the experiment: LPS binding, dansyl cadaverine. The conditions noted are these: LPS E. coli K-235 280 μg/mL, DC 12 μM, 10 mM phosphate buffer pH 7.4, 25 °C. Also on record: species or system Escherichia coli. The method in brief: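 Test peptide was added in small successive aliquots to a preformed DC:LPS complex. […] Excitation was at 340 nm and emission scanned 420–600 nm (slits 2.5/5 nm). Probe occupancy was calculated as (F−F0)/(Fmax−F0), where F0 is DC alone, Fmax is DC at maximum LPS, and F is DC–LPS at each peptide concentration. A positive-control peptide was run first.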

The subject of experiment [2] is E. coli K-12 strain MG1655 (CGSC-7740). The conditions noted are these: concentration at which no viable colonies are formed; 10 mM phosphate buffer pH 7.4; cited from earlier work.
The test system of experiment [3] is S. aureus (ATCC 8530). The conditions noted are these: concentration at which no viable colonies are formed; 10 mM phosphate buffer pH 7.4; cited from earlier work.

Bridge positions count the residues as written; N and C are the ends. Square brackets hold non-standard residues; d marks the D form. Ends that are not written are not given here. Peptide text beside a SMILES is read from it. * marks the point of attachment. Myristoyl = CCCCCCCCCCCCCC(=O)*; Phe(ol) = N[C@H](CO)Cc1ccccc1; Aib = CC(C)(N)C(=O)O; NHCH2CH2OH = OCCN*; For = O=C*

Turning to `CC(=O)NC(C)(C)C(=O)N1CCC[C@H]1C(=O)NC(C)(C)C(=O)N[C@@H](C)C(=O)NC(C)(C)C(=O)N[C@@H](C)C(=O)N[C@@H](CCC(N)=O)C(=O)NC(C)(C)C(=O)N[C@H](C(=O)NC(C)(C)C(=O)NCC(=O)N[C@@H](CC(C)C)C(=O)NC(C)(C)C(=O)N1CCC[C@H]1C(=O)N[C@H](C(=O)NC(C)(C)C(=O)NC(C)(C)C(=O)N[C@@H](CCC(=O)O)C(=O)N[C@@H](CCC(N)=O)C(=O)N[C@H](CO)Cc1ccccc1)C(C)C)C(C)C` [alamethicin] (Ac-[Aib]P[Aib]A[Aib]AQ[Aib]V[Aib]GL[Aib]PV[Aib][Aib]EQ[Phe(ol)]; N-terminus assumed), the “Relative binding affinity to LPS (DC displacement)” value (“Relative binding affinity to LPS” for short) in experiment [1] was “weak affinity as compared to polymyxin B”. With `CC(C)C[C@@H](NC(=O)[C@H](C)NC(=O)CNC(=O)[C@@H](NC=O)C(C)C)C(=O)N[C@@H](C)C(=O)N[C@@H](C(=O)N[C@H](C(=O)N[C@@H](C(=O)N[C@@H](Cc1c[nH]c2ccccc12)C(=O)N[C@H](CC(C)C)C(=O)N[C@@H](Cc1c[nH]c2ccccc12)C(=O)N[C@H](CC(C)C)C(=O)N[C@@H](Cc1c[nH]c2ccccc12)C(=O)N[C@H](CC(C)C)C(=O)N[C@@H](Cc1c[nH]c2ccccc12)C(=O)NCCO)C(C)C)C(C)C)C(C)C` [gramicidin A] (For-VGA[dL]A[dV]V[dV]W[dL]W[dL]W[dL]W-NHCH2CH2OH; N-terminus and C-terminus assumed), the “Relative binding affinity to LPS” value in experiment [1] is “weak affinity as compared to polymyxin B”. In the case of “ACPIFTKIQGTYRGKAKCK (disulfide 2-18 (inferred)) [Phd1]”, in experiment [2], the “MBC, E. coli” value was 19 µM. For the same compound, in experiment [3], the “MBC, S. aureus” value is 20 µM. Moreover, the “Relative binding affinity to LPS” value in experiment [1] was “more affinity as compared to Phd2-3 and MPhd2-3”. In the case of “Myristoyl-ACPIFTKIQGTYRGKAKCK (disulfide 2-18 (inferred)) [MPhd1]”, in experiment [2], the “MBC, E. coli” value is 5 µM. In experiment [3], the “MBC, S. aureus” value is 5 µM. Also, the “Relative binding affinity to LPS” value in experiment [1] was “more affinity as compared to Phd2-3 and MPhd2-3”. Regarding “Myristoyl-FCPRRYKQIGTGLPGTKCK (disulfide 2-18 (inferred)) [MPhd2]”, the “MBC, E. coli” value in experiment [2] is 6 µM. Also, the “MBC, S. aureus” value in experiment [3] was 5 µM. Regarding “Myristoyl-SCLPKEEQIGKSTRGRKCRRKK (disulfide 2-18 (inferred)) [MPhd3]”, the “MBC, E. coli” value in experiment [2] was 4 µM. For the same compound, the “MBC, S. aureus” value in experiment [3] is 4 µM. On to “cyclized isooctanoyl BTBB(BF^dLBBT) (lariat or depsi) [polymyxin B]”, for which the “Relative binding affinity to LPS” value in experiment [1] is “strong binding compared to HBD2-3 as well as LL37 and melittin”.

The record behind these values is article PMC7114172 (ACS Omega, 2020).
